Converted amounts (≈) assume the structure as drawn. The source made the active and inactive calls. The calls are words filed in the database; no cut-off is given here.
Key:
[1] = biological target: T1, Cannabinoid receptor 2 (Homo sapiens, UniProt P34972); test: (§1) Antagonist activity at human CB2 receptor expressed in CHO cells co-expressing Galpha16 assessed as inhibition of EC80 CP55,940-induced calcium mobilization preincubated for 15 mins followed by […] addition measured at 1 sec interval for 90 secs by calcium-5 dye based FLIPR assay; assay type: functional, cell-based
Procedure, shortened: (§2)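 CB2 antagonist mode in stable human CB2-CHO-RD-HGA16 cells. Cells were dye-loaded, then pretreated with compound for 15 min at 37 °C. CP55,940 was added at its EC80 at the 10 s point, and calcium fluorescence was recorded every 1 s over 90 s.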

[2] = biological target: T2, Cannabinoid receptor 1 (Homo sapiens, UniProt P21554); test: Allosteric modulator activity at human CB1 receptor expressed in CHO-RD-HGA16 cells co-expressing Galpha16 assessed as suppression of 100 nM CP55,940-induced calcium mobilization pre-incubated for 15 mins by Calcium 5 dye based FLIPR assay; assay type: functional, cell-based
[3] = biological target: T1, Cannabinoid receptor 2; test: Agonist activity at human CB2 receptor expressed in CHO cells co-expressing Galpha16 assessed as increase in calcium mobilization at 10 uM measured at 1 sec interval for 90 secs by calcium-5 dye based FLIPR assay relative to CP55,940; assay type: functional, cell-based
[4] = biological target: T1, Cannabinoid receptor 2; test: as §1, with “mobilization at 10 uM” for “mobilization”, “assay relative to CP55,940” for “assay”; assay type: functional, cell-based; procedure, shortened: as §2
[5] = biological target: T2, Cannabinoid receptor 1; test: Inverse agonist activity at human CB1 receptor expressed in HEK293 cell membranes assessed as suppression of [35S]GTPgammaS binding up to 10 uM incubated for 60 mins by scintillation counting method; settings: hek293, 1 h
Procedure, shortened: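 Inverse agonism on human CB1-HEK293 membranes: compounds were incubated 60 min with 0.1 nM [35S]GTPγS and 30 µM GDP, with no CP55,940 present. Buffer was Tris/MgCl2/EGTA pH 7.4 with 0.5% BSA, at 30 °C. Binding was read by filtration and scintillation counting and normalized to basal (vehicle = 0%).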

[6] = Half life in rat liver microsomes in presence of NADPH by LC-MS/MS analysis; assay type: ADME, Microsome; settings: microsomes
Procedure, shortened: (§3)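 Rat liver microsomes (0.5 mg/mL protein) in 100 mM potassium phosphate pH 7.4 at 37 °C with 1 mM NADPH. Samples were taken at 0, 5, 15, 30 and 45 min, quenched with cold acetonitrile containing internal standards, and analysed by LC/MS/MS. Half-life and clearance were calculated; two independent experiments in duplicate.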

[7] = Clearance in rat liver microsomes in presence of NADPH incubated up to 45 mins by LC-MS/MS analysis; assay type: ADME, Microsome; settings: microsomes, […]; procedure, shortened: as §3
[8] = Kinetic solubility in phosphate buffer at 400 uM incubated for 2 hrs by LC-MS/MS analysis; assay type: physicochemical; settings: read-out: Kinetic_solubility
Procedure, shortened: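 A 20 mM DMSO stock was diluted into phosphate buffer to a targeted 400 µM and vortexed 2 h at room temperature. Three independent experiments in duplicate.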

[9] = Apparent permeability from apical to basolateral side in MDCK-MDR1 cells incubated up to 90 mins by LC-MS/MS analysis; assay type: ADME, cell-based, Canis lupus familiaris; settings: dog
Procedure, shortened: (§4)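 MDCK-MDR1 cells were grown 3 days on Transwell supports and preincubated 30 min at 37 °C in HBSS with 10 mM HEPES and 0.25% BSA, pH 7.4, with TEER checked. Test article (10 µM) was added to the apical (A-to-B) or basolateral (B-to-A) donor side at 37 °C with light agitation. Receiver samples were taken at 30, 60 and 90 min for LC-MS/MS. Papp = (dQ/dt)/(A·Ci·60).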

[10] = Apparent permeability from basolateral to apical side in MDCK-MDR1 cells incubated up to 90 mins by LC-MS/MS analysis; assay type: ADME, cell-based, Canis lupus familiaris; settings: dog; procedure, shortened: as §4
[11] = Efflux ratio from basolateral to apical side over apical to basolateral side in MDCK-MDR1 cells incubated up to 90 mins by LC-MS/MS analysis; assay type: ADME, cell-based, Canis lupus familiaris; settings: dog
[12] = tested on: Rattus norvegicus; test: Suppression of drug-induced cocaine-seeking behavior in Sprague-Dawley rat assessed as effect on active responses at 10 mg/kg, ip pretreated 10 mins prior to priming injection of cocaine administered immediately before the start of the reinstatement session; assay type: functional, organism-based
[13] = tested on: Rattus norvegicus; test: Suppression of drug-induced cocaine-seeking behavior in Sprague-Dawley rat assessed as effect on inactive responses at 10 mg/kg, ip pretreated 10 mins prior to priming injection of cocaine administered immediately before the start of the reinstatement session; assay type: functional, organism-based

T1 sequence (P34972 whole entry): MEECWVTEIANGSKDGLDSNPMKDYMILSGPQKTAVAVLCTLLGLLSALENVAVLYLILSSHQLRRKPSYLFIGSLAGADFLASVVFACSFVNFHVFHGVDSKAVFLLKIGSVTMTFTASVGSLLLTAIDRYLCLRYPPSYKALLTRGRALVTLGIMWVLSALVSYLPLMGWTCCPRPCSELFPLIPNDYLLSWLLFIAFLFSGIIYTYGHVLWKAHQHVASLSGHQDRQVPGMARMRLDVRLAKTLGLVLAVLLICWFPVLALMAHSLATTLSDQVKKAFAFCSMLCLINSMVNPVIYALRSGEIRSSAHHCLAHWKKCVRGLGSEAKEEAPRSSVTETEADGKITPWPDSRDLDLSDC
T2 sequence (P21554 whole entry): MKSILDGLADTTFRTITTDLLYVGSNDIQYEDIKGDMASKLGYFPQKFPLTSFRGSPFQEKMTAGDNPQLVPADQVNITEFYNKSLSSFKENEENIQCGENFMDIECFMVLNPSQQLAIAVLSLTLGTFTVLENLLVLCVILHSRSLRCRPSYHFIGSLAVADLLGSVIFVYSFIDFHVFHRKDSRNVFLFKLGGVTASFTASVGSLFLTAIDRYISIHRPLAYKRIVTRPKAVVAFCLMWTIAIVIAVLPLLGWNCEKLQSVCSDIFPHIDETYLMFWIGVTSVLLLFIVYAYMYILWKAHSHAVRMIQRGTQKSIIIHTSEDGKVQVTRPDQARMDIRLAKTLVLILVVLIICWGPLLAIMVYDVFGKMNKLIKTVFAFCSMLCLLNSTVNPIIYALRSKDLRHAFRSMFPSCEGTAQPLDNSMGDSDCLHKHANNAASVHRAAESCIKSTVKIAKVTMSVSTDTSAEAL

O=C(Nc1ccc(Cl)cc1)Nc1ccc(-c2ccccc2)s1
IC50 [1]: > 10000 nM
IC50 [2]: 6.8 nM
Emax [3]: < 10%
inhibition [4]: < 50%
inhibition (INH) [5]: Not Active
t1/2 [6]: 1.08 h
CLH [7]: 22.2 µL/min/mg
solubility kinetic at 2 h, 400 µM [8]: 1.5 µM (≈ 0.493 µg/mL)
Papp [9]: 1.6 ×10⁻⁶ cm/s
Papp [10]: 1.1 ×10⁻⁶ cm/s
Ratio [11]: 0.7
Activity [12]: inactive
Activity [13]: inactive

Reference: ChEMBL document CHEMBL4414612, “Synthesis and Pharmacological Evaluation of 1-Phenyl-3-Thiophenylurea Derivatives as Cannabinoid Type-1 Receptor Allosteric Modulators” (J Med Chem, 2019)
